Laboratory results reported in ChEMBL document CHEMBL1275278, “Synthesis and pharmacological evaluation of clubbed isopropylthiazole derived triazolothiadiazoles, triazolothiadiazines and mannich bases as potential antimicrobial and antitubercular agents” (Eur J Med Chem, 2010).
≈ marks a conversion by molar mass, not a printed value.

Legend:
Type in all cases: functional
[1] = system: Mycobacterium tuberculosis; experiment: Antimycobacterial activity against Mycobacterium tuberculosis H37Rv after 21 days by broth dilution assay; settings: 504 h
Outline: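 Frozen culture in Middlebrook 7H9 broth with 10% albumin-dextrose-catalase and 0.2% glycerol, thawed and diluted in broth to 10⁵ cfu/mL. Compounds dissolved in DMSO, twofold diluted in broth; final DMSO 1.3%. Tubes inoculated, incubated at 37 °C. Growth compared visually against drug-free and drug- and inoculum-free controls and isoniazid. MIC = lowest concentration inhibiting ≥99% of the starting bacterial population.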

Staphylococcus aureus = experiment: Antibacterial activity against Staphylococcus aureus ATCC 11632 after 24 hrs by broth microdilution method; settings: ATCC 11632, 24 h
Outline: (§1)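 Broth dilution in Mueller-Hinton broth. Tubes inoculated at 10⁵ cfu/mL and incubated 37 °C for 24 h. MIC taken as lowest concentration completely inhibiting growth. Media and media-plus-DMSO growth controls; ciprofloxacin and norfloxacin as reference standards.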

Saccharomyces cerevisiae = experiment: Antifungal activity against Saccharomyces cerevisiae ATCC 9763 after 24 hrs by broth microdilution method; settings: ATCC 9763, 24 h
Klebsiella pneumoniae = experiment: Antibacterial activity against Klebsiella pneumoniae ATCC 10031 after 24 hrs by broth microdilution method; settings: ATCC 10031, 24 h; outline: as §1
Enterococcus faecalis = experiment: Antibacterial activity against Streptococcus faecalis ATCC 14506 after 24 hrs by broth microdilution method; settings: ATCC 14506, 24 h; outline: as §1
Pseudomonas aeruginosa = experiment: Antibacterial activity against Pseudomonas aeruginosa ATCC 10145 after 24 hrs by broth microdilution method; settings: ATCC 10145, 24 h; outline: as §1
Bacillus subtilis = experiment: Antibacterial activity against Bacillus subtilis ATCC 60511 after 24 hrs by broth microdilution method; settings: ATCC 60511, 24 h; outline: as §1
Aspergillus niger = experiment: Antifungal activity against Aspergillus niger ATCC 6275 after 24 hrs by broth microdilution method; settings: ATCC 6275, 24 h
Candida tropicalis = experiment: Antifungal activity against Candida tropicalis ATCC 1369 after 24 hrs by broth microdilution method; settings: ATCC 1369, 24 h
Escherichia coli = experiment: Antibacterial activity against Escherichia coli ATCC 10536 after 24 hrs by broth microdilution method; settings: ATCC 10536, 24 h; outline: as §1

| Compound | MIC [1] [µg/mL] | MIC (Staphylococcus aureus) [µg/mL] | MIC (Saccharomyces cerevisiae) [µg/mL] | MIC (Klebsiella pneumoniae) [µg/mL] | MIC (Enterococcus faecalis) [µg/mL] | MIC (Pseudomonas aeruginosa) [µg/mL] | MIC (Bacillus subtilis) [µg/mL] | MIC (Aspergillus niger) [µg/mL] | MIC (Candida tropicalis) [µg/mL] | MIC (Escherichia coli) [µg/mL] |
| --- | --- | --- | --- | --- | --- | --- | --- | --- | --- | --- |
| CC(C)c1csc(-c2nnc3n2NC(c2ccccc2Cl)S3)n1 (centres undefined) | 62.5 (≈ 172 µM) | 31.2 (≈ 85.9 µM) | 125 (≈ 344 µM) | 31.2 (≈ 85.9 µM) | 31.2 (≈ 85.9 µM) | 62.5 (≈ 172 µM) | 125 (≈ 344 µM) | 31.2 (≈ 85.9 µM) | 16 (≈ 44 µM) | 62.5 (≈ 172 µM) |
| COc1ccc(C2Nn3c(nnc3-c3nc(C(C)C)cs3)S2)cc1 (centres undefined) | – | 31.2 (≈ 86.9 µM) | 62.5 (≈ 174 µM) | 250 (≈ 695 µM) | 16 (≈ 44.5 µM) | 62.5 (≈ 174 µM) | 62.5 (≈ 174 µM) | 125 (≈ 348 µM) | 125 (≈ 348 µM) | 125 (≈ 348 µM) |
| CC(C)c1csc(-c2nn(CN3CCOCC3)c(=S)n2/N=C/c2ccccc2Cl)n1 | 31.2 (≈ 67.5 µM) | 31.2 (≈ 67.5 µM) | 125 (≈ 270 µM) | 16 (≈ 34.6 µM) | 62.5 (≈ 135 µM) | 62.5 (≈ 135 µM) | 125 (≈ 270 µM) | 31.2 (≈ 67.5 µM) | 125 (≈ 270 µM) | 62.5 (≈ 135 µM) |
| COc1ccc(/C=N/n2c(-c3nc(C(C)C)cs3)nn(CN3CCOCC3)c2=S)cc1 | – | 125 (≈ 273 µM) | 62.5 (≈ 136 µM) | 31.2 (≈ 68.1 µM) | 62.5 (≈ 136 µM) | 16 (≈ 34.9 µM) | 125 (≈ 273 µM) | 16 (≈ 34.9 µM) | 31.2 (≈ 68.1 µM) | 125 (≈ 273 µM) |
| CC(C)c1csc(-c2n[nH]c(=S)n2NC(=O)c2ccccc2)n1 | 16 (≈ 46.3 µM) | 16 (≈ 46.3 µM) | 62.5 (≈ 181 µM) | 125 (≈ 362 µM) | 31.2 (≈ 90.5 µM) | 16 (≈ 46.3 µM) | 31.2 (≈ 90.5 µM) | 16 (≈ 46.3 µM) | 31.2 (≈ 90.5 µM) | 31.2 (≈ 90.5 µM) |
| Cc1ccc(C2=Nn3c(nnc3-c3nc(C(C)C)cs3)SC2)cc1 | 16 (≈ 45 µM) | 16 (≈ 45 µM) | 62.5 (≈ 176 µM) | 8 (≈ 22.5 µM) | 31.2 (≈ 87.9 µM) | 8 (≈ 22.5 µM) | 31.2 (≈ 87.9 µM) | 31.2 (≈ 87.9 µM) | 31.2 (≈ 87.9 µM) | 8 (≈ 22.5 µM) |
| CC(C)c1csc(-c2nnc3n2NC(c2ccc(N(C)C)cc2)S3)n1 (centres undefined) | 4 (≈ 10.7 µM) | 16 (≈ 43 µM) | 31.2 (≈ 83.9 µM) | 125 (≈ 336 µM) | 31.2 (≈ 83.9 µM) | 62.5 (≈ 168 µM) | 62.5 (≈ 168 µM) | 31.2 (≈ 83.9 µM) | 31.2 (≈ 83.9 µM) | 62.5 (≈ 168 µM) |
| Cc1nn2c(-c3nc(C(C)C)cs3)nnc2s1 | 31.2 (≈ 118 µM) | 62.5 (≈ 236 µM) | 62.5 (≈ 236 µM) | 16 (≈ 60.3 µM) | 31.2 (≈ 118 µM) | 62.5 (≈ 236 µM) | 31.2 (≈ 118 µM) | 31.2 (≈ 118 µM) | 31.2 (≈ 118 µM) | 125 (≈ 471 µM) |
| O=C(O)c1cn(C2CC2)c2cc(N3CCNCC3)c(F)cc2c1=O [CIPROFLOXACIN] | – | ≤ 5 | – | ≤ 1 | ≤ 5 | ≤ 5 | ≤ 1 | – | – | ≤ 1 |
| CC(C)c1csc(-c2nnc3n2NC(c2ccc(O)cc2)S3)n1 (centres undefined) | 125 (≈ 362 µM) | 62.5 (≈ 181 µM) | 62.5 (≈ 181 µM) | 62.5 (≈ 181 µM) | 62.5 (≈ 181 µM) | 62.5 (≈ 181 µM) | 31.2 (≈ 90.5 µM) | 125 (≈ 362 µM) | 125 (≈ 362 µM) | 62.5 (≈ 181 µM) |
| CC(C)c1csc(-c2nnc3n2N=C(c2ccc(Br)cc2)CS3)n1 | 62.5 (≈ 149 µM) | 125 (≈ 297 µM) | 62.5 (≈ 149 µM) | 16 (≈ 38.1 µM) | 31.2 (≈ 74.3 µM) | 62.5 (≈ 149 µM) | 31.2 (≈ 74.3 µM) | 125 (≈ 297 µM) | 31.2 (≈ 74.3 µM) | 31.2 (≈ 74.3 µM) |
| CC(C)c1csc(-c2nnc3n2NC(c2ccc([N+](=O)[O-])cc2)S3)n1 (centres undefined) | 62.5 (≈ 167 µM) | 125 (≈ 334 µM) | 16 (≈ 42.7 µM) | 31.2 (≈ 83.5 µM) | 125 (≈ 334 µM) | 125 (≈ 334 µM) | 62.5 (≈ 167 µM) | 8 (≈ 21.4 µM) | 8 (≈ 21.4 µM) | 62.5 (≈ 167 µM) |
| CC(C)c1csc(-c2nnc3n2N=C(c2ccc(Cl)cc2)CS3)n1 | 16 (≈ 42.6 µM) | 125 (≈ 333 µM) | 16 (≈ 42.6 µM) | 16 (≈ 42.6 µM) | 8 (≈ 21.3 µM) | 16 (≈ 42.6 µM) | 8 (≈ 21.3 µM) | 31.2 (≈ 83.1 µM) | 62.5 (≈ 166 µM) | 125 (≈ 333 µM) |
| COc1ccc(/C=N/n2c(-c3nc(C(C)C)cs3)nn(CN3CCN(C)CC3)c2=S)cc1 | 16 (≈ 33.9 µM) | 31.2 (≈ 66.3 µM) | 16 (≈ 33.9 µM) | 31.2 (≈ 66.3 µM) | 16 (≈ 33.9 µM) | 16 (≈ 33.9 µM) | 8 (≈ 17 µM) | 31.2 (≈ 66.3 µM) | 31.2 (≈ 66.3 µM) | 31.2 (≈ 66.3 µM) |
| CC(C)c1csc(-c2nnc3n2N=C(c2ccc([N+](=O)[O-])cc2)CS3)n1 | 31.2 (≈ 80.9 µM) | 125 (≈ 323 µM) | 16 (≈ 41.4 µM) | 31.2 (≈ 80.9 µM) | 125 (≈ 323 µM) | 125 (≈ 323 µM) | 16 (≈ 41.4 µM) | 62.5 (≈ 162 µM) | 31.2 (≈ 80.9 µM) | 16 (≈ 41.4 µM) |
| CC(C)c1csc(-c2nn(CN3CCN(C)CC3)c(=S)o2)n1 | 16 (≈ 47.1 µM) | 62.5 (≈ 184 µM) | 62.5 (≈ 184 µM) | 16 (≈ 47.1 µM) | 31.2 (≈ 92 µM) | 16 (≈ 47.1 µM) | 31.2 (≈ 92 µM) | 16 (≈ 47.1 µM) | 31.2 (≈ 92 µM) | 31.2 (≈ 92 µM) |
| CC(C)c1csc(-c2nnc3n2N=C(c2ccc(O)cc2)CS3)n1 | 125 (≈ 350 µM) | 62.5 (≈ 175 µM) | 16 (≈ 44.8 µM) | 16 (≈ 44.8 µM) | 31.2 (≈ 87.4 µM) | 62.5 (≈ 175 µM) | 31.2 (≈ 87.4 µM) | 31.2 (≈ 87.4 µM) | 31.2 (≈ 87.4 µM) | 31.2 (≈ 87.4 µM) |
| CC(C)c1csc(-c2nn(CN3CCOCC3)c(=S)n2/N=C/c2ccc(N(C)C)cc2)n1 | 16 (≈ 33.9 µM) | 16 (≈ 33.9 µM) | 62.5 (≈ 133 µM) | 31.2 (≈ 66.3 µM) | 31.2 (≈ 66.3 µM) | 31.2 (≈ 66.3 µM) | 16 (≈ 33.9 µM) | 16 (≈ 33.9 µM) | 31.2 (≈ 66.3 µM) | 31.2 (≈ 66.3 µM) |
| CC(C)c1csc(-c2nn(CN3CCOCC3)c(=S)o2)n1 | 31.2 (≈ 95.7 µM) | 31.2 (≈ 95.7 µM) | 31.2 (≈ 95.7 µM) | 31.2 (≈ 95.7 µM) | 16 (≈ 49 µM) | 16 (≈ 49 µM) | 16 (≈ 49 µM) | 62.5 (≈ 191 µM) | 31.2 (≈ 95.7 µM) | 31.2 (≈ 95.7 µM) |
| OC(Cn1cncn1)(Cn1cncn1)c1ccc(F)cc1F [FLUCONAZOLE] | – | – | ≤ 1 | – | – | – | – | ≤ 1 | ≤ 1 | – |
| CCn1cc(C(=O)O)c(=O)c2cc(F)c(N3CCNCC3)cc21 [NORFLOXACIN] | – | ≤ 5 | – | ≤ 1 | ≤ 5 | ≤ 5 | ≤ 1 | – | – | ≤ 1 |
| NNC(=O)c1ccncc1 [ISONIAZID] | 0.25 (≈ 1.82 µM) | – | – | – | – | – | – | – | – | – |
